For data set [1], the target named is T1, Sphingomyelin phosphodiesterase (Homo sapiens, UniProt P17405).
T1 sequence (P17405 whole entry): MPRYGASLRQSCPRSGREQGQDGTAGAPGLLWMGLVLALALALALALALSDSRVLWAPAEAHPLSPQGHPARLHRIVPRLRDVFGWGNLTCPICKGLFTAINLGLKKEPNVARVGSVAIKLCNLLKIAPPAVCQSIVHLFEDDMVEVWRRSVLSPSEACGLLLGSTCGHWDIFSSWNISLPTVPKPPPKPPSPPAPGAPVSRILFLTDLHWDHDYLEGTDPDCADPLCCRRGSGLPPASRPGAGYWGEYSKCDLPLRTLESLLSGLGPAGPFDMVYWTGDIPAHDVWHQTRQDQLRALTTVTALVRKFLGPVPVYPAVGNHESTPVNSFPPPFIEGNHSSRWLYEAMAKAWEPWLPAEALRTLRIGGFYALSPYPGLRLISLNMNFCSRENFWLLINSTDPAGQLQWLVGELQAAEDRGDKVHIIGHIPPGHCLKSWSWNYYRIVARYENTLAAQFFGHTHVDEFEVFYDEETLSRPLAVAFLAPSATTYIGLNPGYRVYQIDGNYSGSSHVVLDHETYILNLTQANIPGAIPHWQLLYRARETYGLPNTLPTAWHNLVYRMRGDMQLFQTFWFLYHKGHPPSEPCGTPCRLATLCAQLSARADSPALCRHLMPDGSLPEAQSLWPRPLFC
Kind of data set: Inhibition of human Huh7 cell derived acid sphingomyelinase using NBD-sphingomyelin as substrate after 30 mins by fluorescence based assay. The procedure, abridged:
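Cultured cells were lysed in 25 mM Tris-HCl pH 7.4, 5 mM EDTA, sonicated and cleared at 300 g. 400 μg protein incubated with NBD-sphingomyelin in 100 mM sodium acetate pH 4.7, 1% Triton X-100, 40 mM CaCl2, 100 μM ZnCl2. Inhibitors added in DMSO, 37 °C, 30 min. Stopped with chloroform/methanol 2:1; NBD-ceramide fluorescence after TLC.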

Data set [2] addresses T1, Sphingomyelin phosphodiesterase. Briefly: Inhibition of recombinant human acid sphingomyelinase (His62 to Pro628 residues) using NBD-sphingomyelin as substrate after 30 mins by fluorescence based assay. The procedure, abridged:
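Buffer 100 mM sodium acetate pH 4.7, 1% Triton X-100, 40 mM CaCl2, 100 μM ZnCl2. Inhibitors in DMSO at various concentrations, 37 °C, 30 min. NBD-ceramide fluorescence after chloroform/methanol extraction and TLC.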

Data set [3] deals with T2, Sphingomyelin phosphodiesterase 2 (Homo sapiens) (UniProt O60906).
T2 sequence (whole entry): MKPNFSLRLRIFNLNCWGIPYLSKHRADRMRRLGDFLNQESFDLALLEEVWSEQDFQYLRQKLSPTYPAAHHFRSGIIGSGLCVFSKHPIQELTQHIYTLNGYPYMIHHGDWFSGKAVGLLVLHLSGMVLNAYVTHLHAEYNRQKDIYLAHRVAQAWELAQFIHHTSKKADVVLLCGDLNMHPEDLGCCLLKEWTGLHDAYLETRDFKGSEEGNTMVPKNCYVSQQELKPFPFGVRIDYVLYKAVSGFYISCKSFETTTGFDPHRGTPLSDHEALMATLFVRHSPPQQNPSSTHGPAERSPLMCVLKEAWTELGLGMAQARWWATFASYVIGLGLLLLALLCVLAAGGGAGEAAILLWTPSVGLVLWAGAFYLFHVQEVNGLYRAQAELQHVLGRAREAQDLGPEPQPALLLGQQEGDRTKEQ
Briefly: Inhibition of neutral sphingomyelinase (unknown origin) at 100 uM using NBD-sphingomyelin as substrate after 30 mins by fluorescence based assay. An outline of the steps:
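Neutral sphingomyelinase assay run as the ASM cell-extract assay (NBD-sphingomyelin, 37 °C, 30 min, chloroform/methanol extraction, TLC, NBD-ceramide fluorescence). Buffer was 200 mM Tris-HCl pH 7.4 with 10 mM MgCl2 and 10 mM dithiothreitol. Tested at 100 μM.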

Data set [4] can be described thus: Solubility of the compound in physiological saline. It counts as physicochemical. The following applies: buffer.
In data set [5] the target is T1, Sphingomyelin phosphodiesterase. Briefly: Inhibition of acid sphingomyelinase (unknown origin).
Data set [6] concerns Rattus norvegicus. Kind of data set: Antidepressant activity in Sprague-Dawley rat model of reserpine-induced depression assessed as increase in time passing the grid at 12 mg/kg, ip administered twice daily for 2 weeks measured for 5 mins by open field test. It counts as functional, organism-based. An outline of the steps: (§1)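 Female SD rats (6-8 weeks, 200 g) given reserpine 4 mg/Kg ip daily to induce depression; test agent in 5 % DMSO, 2 % Tween 80, 5 % glucose, ip twice a day for two weeks. Each rat placed in the central square of a 100 cm × 100 cm box (25 squares, walls ~42 cm); centre time, grid crossings, rearing and grooming recorded over 5 min, 7:30–12:00; n = 8.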

In data set [7] the test system is NIH3T3. Briefly: Cytotoxicity against mouse NIH/3T3 cells assessed as reduction in cell viability after 24 hrs by MTT assay. It counts as cell-based. The following applies: mouse, nih3t3, 24 h. An outline of the steps:
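NIH3T3 cells in DMEM with 10 % FBS at 37 °C, 5 % CO₂, grown overnight, then inhibitor added for 24 h; viability read by MTT.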
For orientation: Tetrazolium assays rely on reduction of a dye to a coloured formazan, in cell work by metabolically active cells.

For data set [8], the system named is Rattus norvegicus. Briefly: Antidepressant activity in Sprague-Dawley rat model of reserpine-induced depression assessed as increase in grooming frequency at 12 mg/kg, ip administered twice daily for 2 weeks measured for 5 mins by open field test. It counts as functional, organism-based. An outline of the steps:
as §1

Data set [9] has as its system Rattus norvegicus. Kind of data set: Antidepressant activity in Sprague-Dawley rat model of reserpine-induced depression assessed as reduction in total time spent in center at 12 mg/kg, ip administered twice daily for 2 weeks measured for 5 mins by open field test. It counts as functional, organism-based. The procedure, abridged:
as §1

For data set [10], the system named is Rattus norvegicus. Kind of data set: Reversal of reserpine-induced inhibition of neurogenesis in Sprague-Dawley rat hippocampus at 12 mg/kg, ip administered twice daily for 2 weeks by EDU-incorporation assay. The format is functional, organism-based. An outline of the steps: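 Reserpine-depressed female SD rats (4 mg/Kg ip daily; drug ip twice daily for two weeks) injected with EdU 8 mg/kg twice in 1 day, killed 96 h later. Frozen brain sections washed with glycine and PBS, Click-iT stained 30 min, Hoechst 33342 30 min; hippocampal proliferation scored by fluorescence microscopy; n = 5.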

Data set [11] relates to Rattus norvegicus. Kind of data set: Antidepressant activity in Sprague-Dawley rat model of reserpine-induced depression assessed as increase in frequency of upright at 12 mg/kg, ip administered twice daily for 2 weeks measured for 5 mins by open field test. It counts as functional, organism-based. An outline of the steps: as §1

Molecules are shown by their SMILES. Active and inactive are the calls of the source. No cut-off for these calls is given here. Bounds are passed on as bounds.

This is an account of results in ChEMBL document CHEMBL4376888, “Discovery of Potent, Selective, and Direct Acid Sphingomyelinase Inhibitors with Antidepressant Activity” (J Med Chem, 2020).

Take `COc1c(O)cc2oc3cc(O)c(CC=C(C)C)c(O)c3c(=O)c2c1CC=C(C)C` [MANGOSTIN]: in [1], the half-maximal inhibitory concentration (IC50) (usually the concentration that inhibits the measured activity by half) is 14.1 µM.

`O=C(NO)c1cccc(OCc2ccc(-c3noc(Cc4ccccc4)n3)cc2)c1`: the IC50 in [2] was 4.93 µM; in data set [1], 7.83 µM.

On to `O=C(NO)c1cc(OCc2ccc(-c3ccccc3)cc2)no1`, for which the inhibition entry in data set [3] was “inactive”. In addition, the figures for the concentration for half-maximal inhibition (IC50) in data set [2] and in data set [1] were 4.09 µM and 0.88 µM, respectively.

As for `CCCCCCc1ccc(COc2cccc(C(=O)NO)c2)cc1`, the inhibition entry in data set [3] is “inactive”. Moreover, in [4], the solubility entry is reported as “Insoluble”.

For the compound `O=C(NO)c1cccc(OCc2ccc(-c3ccccc3)cc2)c1`, the inhibition entry in data set [3] was “inactive”. This compound displayed an IC50 in data set [1] of 19.6 µM. The solubility entry in [4] is listed as “Insoluble”.

For `COc1ccc(C(=O)NO)cc1OCc1noc(-c2cccc(Cl)c2)n1`, the inhibition entry in data set [3] is “inactive”. The same compound displayed an IC50 in data set [1] of 9.22 µM.

`O=C(NO)c1cccc(OCc2ccc(-c3cccnc3)cc2)c1`: in data set [1], the IC50 is 52.3 µM.

Regarding `O=C(NO)c1cccc(OCc2ccc(-c3ccc(Cl)cc3)cc2)c1`, the figures for the IC50 in [2] and in [1] were 0.36 µM and 8.96 µM, respectively. For the same compound, in [4], the solubility entry was “Insoluble”.

In the case of `CCCCCCCCCCCCC/C=C/[C@H](O)[C@@H](COP(=O)([O-])OCC[N+](C)(C)C)NC(=S)NC(C)(C)C`, the inhibition constant (Ki) – broadly, the dissociation constant of the complex between target and ligand, obtained from inhibition or displacement – in data set [5] came to 70 µM.

`O=C(NO)c1cccc(OCc2ccc(-c3noc(-c4ccc(Br)cc4)n3)cc2)c1` yielded an IC50 in data set [1] of more than 100 µM.

In data set [5], `CCOc1ccc2oc(-c3cc(Br)cc4c3OCOC4)c(N)c(=O)c2c1` registered an IC50 of 3.1 µM.

In the case of `O=C(NO)c1cccc(OCc2ccc(-c3noc(-c4ccccc4)n3)cc2)c1`, the IC50 in [1] is more than 100 µM.

`COc1ccc(C(=O)NO)cc1OCc1ccc(-c2noc(-c3ccc(Br)cc3)n2)cc1` returned an IC50 in [1] of more than 100 µM.

The compound `CCc1nc(-c2ccc(COc3cccc(C(=O)NO)c3)cc2)no1` came in with an IC50 in [1] of 34.7 µM.

For the compound `CCCCCCc1ccc(COc2cc(C(=O)NO)ccc2OC)cc1`, in data set [3], the inhibition result is “inactive”. Moreover, in data set [4], the solubility result is “Insoluble”.

With `COc1ccc(C(=O)NO)cc1OCc1ccc(-c2ccc(Cl)cc2)cc1`, in data set [3], the inhibition result is “inactive”. The IC50 in data set [2] worked out at 8.07 µM; in [1], 0.34 µM. Further, the solubility entry in data set [4] is “Insoluble”.

For `CN(C)CCC=C1c2ccccc2CCc2ccccc21` [AMITRIPTYLINE], the outcome in [6], in [8], in data set [9], in [10] and in data set [11] was Active. In addition, in data set [7], the Activity result is listed as “Non-Toxic”.

In the case of `O=C(NO)c1cccc(OCc2ccc(-c3noc(CCc4ccccc4)n3)cc2)c1`, the inhibition result in data set [3] is “inactive”. For the same compound, the IC50 in data set [2] was found to be 4.25 µM; in data set [1], 1.73 µM.

`O=C(NO)c1cccc(OCc2ccc(-c3noc(-c4cccc(F)c4)n3)cc2)c1` displayed an IC50 in data set [1] of more than 100 µM.

In [1], `COc1ccc(-c2nc(COc3cc(C(=O)NO)ccc3OC)no2)cc1OC` gave an IC50 of 13.8 µM.

As to `CCCCCCCCCCOc1cc(C(=O)NO)ccc1OC`, the IC50 in data set [2] is 0.89 µM.

In data set [5], `CCCCCCCC(N)(P(=O)(O)O)P(=O)(O)O` displayed an IC50 of 0.02 µM.

As to `COc1ccc(C(=O)NO)cc1OCc1noc(-c2ccc(Cl)cc2)n1`, the inhibition result in data set [3] is “inactive”. The compound also returned a half-inhibitory concentration (IC50) in data set [1] of 21.6 µM.

Regarding `COc1ccc(C(=O)NO)cc1OCc1ccc(-c2ccccc2)cc1`, the inhibition entry in [3] is “inactive”. In addition, in [4], the solubility entry is recorded as “Insoluble”.

`COc1ccc(C(=O)NO)cc1OCc1ccc(-c2cccnc2)cc1`: the inhibition entry in [3] was “inactive”. For the same compound, the results for the IC50 in [2] and in [1] were 3.83 µM and 4.97 µM, respectively.

On to `CCCCCCCCCCOc1cc(C(=O)NO)on1`, for which the inhibition entry in [3] was “inactive”. Also, the values for the IC50 in data set [2] and in data set [1] were 2.2 µM and 0.36 µM, respectively.
